Laboratory results as given in ChEMBL document CHEMBL1156308 (J Med Chem, 2010).

Experiments:
[1] = Biodistribution in baboon plasma at 340 mg, iv after 90 mins; type: ADME, organism-based; conditions: papio hamadryas, read-out: Drug uptake
Method in brief: (§1)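 Anaesthetised baboons received [11C]-labelled drug i.v. (radial arm vein) by PET protocol. Arterial blood was drawn from a popliteal catheter every 5 s for 2 min, then at 2–90 min. Plasma activity is given as %ID/cc. µg/ml values were estimated from the human daily dose per kg scaled to a 17 kg baboon, assuming signal comes from intact drug.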

[2] = Biodistribution in baboon heart at 340 mg, iv after 90 mins; type: ADME, organism-based; conditions: papio hamadryas, read-out: Drug uptake
Method in brief: (§2)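 Four anesthetized baboons were given ketamine 10 mg/kg i.m., with anesthesia held on O2, N2O and isoflurane 1–4%. They received a micro dose of the [11C]-labeled drug i.v. via a radial arm vein, followed by torso PET. TACs came from manually drawn organ ROIs and are reported as %ID/cc. µg/ml values were estimated from a 20 mg/kg dose and a 17 kg baboon, assuming the signal is intact drug.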

[3] = Biodistribution in baboon kidney medulla at 340 mg, iv after 15 mins; type: ADME, organism-based; conditions: papio hamadryas, read-out: Drug uptake; method in brief: as §2
[4] = Biodistribution in baboon lung at 340 mg, iv after 30 mins; type: ADME, organism-based; conditions: papio hamadryas, read-out: Drug uptake; method in brief: as §2
[5] = Biodistribution in baboon kidney medulla at 340 mg, iv after 60 mins; type: ADME, organism-based; conditions: papio hamadryas, read-out: Drug uptake; method in brief: as §2
[6] = Biodistribution in baboon kidney cortex at 340 mg, iv after 15 mins; type: ADME, organism-based; conditions: papio hamadryas, read-out: Drug uptake; method in brief: as §2
[7] = Biodistribution in baboon kidney cortex at 340 mg, iv after 90 mins; type: ADME, organism-based; conditions: papio hamadryas, read-out: Drug uptake; method in brief: as §2
[8] = Biodistribution in baboon kidney medulla at 340 mg, iv after 90 mins; type: ADME, organism-based; conditions: papio hamadryas, read-out: Drug uptake; method in brief: as §2
[9] = Biodistribution in baboon liver at 340 mg, iv after 15 mins; type: ADME, organism-based; conditions: papio hamadryas, read-out: Drug uptake; method in brief: as §2
[10] = Biodistribution in baboon kidney cortex at 340 mg, iv after 30 mins; type: ADME, organism-based; conditions: papio hamadryas, read-out: Drug uptake; method in brief: as §2
[11] = Biodistribution in baboon liver at 340 mg, iv after 90 mins; type: ADME, organism-based; conditions: papio hamadryas, read-out: Drug uptake; method in brief: as §2
[12] = Biodistribution in baboon whole brain at 340 mg, iv after 90 mins; type: ADME, organism-based; conditions: papio hamadryas, read-out: Drug uptake
Method in brief: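 Brain PET ran 90 min after i.v. [11C]-labelled drug in anaesthetised baboons. Whole-brain regions of interest gave time-activity curves in %ID/cc. µg/ml values were estimated from baboon weight (17 kg) and the recommended human daily dose per kg, assuming signal comes from intact drug.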

[13] = Biodistribution in baboon heart at 340 mg, iv after 60 mins; type: ADME, organism-based; conditions: papio hamadryas, read-out: Drug uptake; method in brief: as §2
[14] = Biodistribution in baboon whole brain at 340 mg, iv after 30 mins; type: ADME, organism-based; conditions: papio hamadryas, read-out: Drug uptake
Method in brief: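 Brain PET was acquired for 90 min after i.v. [11C]-labeled drug in anesthetized baboons (ketamine 10 mg/kg i.m.; O2/N2O/isoflurane 1–4%). The whole-brain ROI TAC is reported as %ID/cc. µg/ml was estimated assuming a 20 mg/kg dose, a 17 kg baboon, and that the signal is intact drug. Arterial blood was sampled over 90 min.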

[15] = Biodistribution in baboon lung at 340 mg, iv after 60 mins; type: ADME, organism-based; conditions: papio hamadryas, read-out: Drug uptake; method in brief: as §2
[16] = Biodistribution in baboon kidney medulla at 340 mg, iv after 30 mins; type: ADME, organism-based; conditions: papio hamadryas, read-out: Drug uptake; method in brief: as §2
[17] = Biodistribution in baboon heart at 340 mg, iv after 15 mins; type: ADME, organism-based; conditions: papio hamadryas, read-out: Drug uptake; method in brief: as §2
[18] = Biodistribution in baboon whole brain at 340 mg, iv after 60 mins; type: ADME, organism-based; conditions: papio hamadryas, read-out: Drug uptake
Method in brief: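 Baboons were anesthetized with ketamine 10 mg/kg i.m., then maintained on O2, N2O and isoflurane 1–4%. The [11C]-labeled drug was given i.v. as a micro dose through a radial arm vein. PET was acquired for 90 min. Whole-brain ROI time-activity curves were read in %ID/cc, and µg/ml was estimated assuming a 20 mg/kg dose, a 17 kg baboon and signal from intact drug.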

[19] = Biodistribution in baboon heart at 340 mg, iv after 30 mins; type: ADME, organism-based; conditions: papio hamadryas, read-out: Drug uptake; method in brief: as §2
[20] = Biodistribution in baboon lung at 340 mg, iv after 15 mins; type: ADME, organism-based; conditions: papio hamadryas, read-out: Drug uptake; method in brief: as §2
[21] = Biodistribution in baboon liver at 340 mg, iv after 30 mins; type: ADME, organism-based; conditions: papio hamadryas, read-out: Drug uptake; method in brief: as §2
[22] = Biodistribution in baboon lung at 340 mg, iv after 90 mins; type: ADME, organism-based; conditions: papio hamadryas, read-out: Drug uptake; method in brief: as §2
[23] = Biodistribution in baboon plasma at 340 mg, iv after 60 mins; type: ADME, organism-based; conditions: papio hamadryas, read-out: Drug uptake; method in brief: as §1
[24] = Biodistribution in baboon kidney cortex at 340 mg, iv after 60 mins; type: ADME, organism-based; conditions: papio hamadryas, read-out: Drug uptake; method in brief: as §2
[25] = Biodistribution in baboon liver at 340 mg, iv after 60 mins; type: ADME, organism-based; conditions: papio hamadryas, read-out: Drug uptake; method in brief: as §2
[26] = Biodistribution in baboon plasma at 340 mg, iv after 30 mins; type: ADME, organism-based; conditions: papio hamadryas, read-out: Drug uptake; method in brief: as §1
[27] = Biodistribution in baboon plasma at 340 mg, iv after 15 mins; type: ADME, organism-based; conditions: papio hamadryas, read-out: Drug uptake
Method in brief: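 Anesthetised baboons (ketamine 10 mg/kg i.m.; oxygen, nitrous oxide and isoflurane 1–4% during scanning) got a micro dose of [11C]-labelled drug i.v. via a radial arm vein; arterial blood was sampled serially over 90 min. Plasma %ID/cc was converted to µg/ml from the listed dose over a 17 kg baboon, assuming the signal is intact drug.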

[28] = Biodistribution in human CSF at 8.5 mg/kg, po after 2 hrs; type: ADME, organism-based, Cerebrospinal fluid; parameters: dose 8.5 mg/kg, route oral; conditions: read-out: Drug uptake
[29] = Plasma protein binding in baboon; type: ADME, cell-free; conditions: papio hamadryas, read-out: PPB (converted)
Method in brief: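 [11C]-labelled drug was incubated 10 min at room temperature in pooled plasma from at least 4 baboons. Total radioactivity was counted, then the sample was ultrafiltered by centrifugation (10 min) and the filtrate counted. Result is expressed as % free fraction in plasma.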

[30] = Biodistribution in ip dosed cat brain; type: ADME, organism-based, Felis catus; conditions: in vivo
[31] = Biodistribution in human CSF at 108.7 mg, po after 1 hr; type: ADME, organism-based, Cerebrospinal fluid; conditions: read-out: Drug uptake
[32] = Lipophilicity, log D of the compound; type: physicochemical; conditions: octanol/water

N[11C](=O)c1cnccn1
concentration at 1.5 h [1]: 9040 ng/mL | concentration at 1.5 h [2]: 59500 ng/mL | concentration at 0.25 h [3]: 617000 ng/mL | concentration at 0.5 h [4]: 26500 ng/mL | concentration at 1 h [5]: 343000 ng/mL | concentration at 0.25 h [6]: 20500 ng/mL | concentration at 1.5 h [7]: 9930 ng/mL | concentration at 1.5 h [8]: 229000 ng/mL | concentration at 0.25 h [9]: 36100 ng/mL | concentration at 0.5 h [10]: 16600 ng/mL | concentration at 1.5 h [11]: 19200 ng/mL | concentration at 1.5 h [12]: 13700 ng/mL | concentration at 1 h [13]: 57600 ng/mL | concentration at 0.5 h [14]: 21000 ng/mL | concentration at 1 h [15]: 22200 ng/mL | concentration at 0.5 h [16]: 474000 ng/mL | concentration at 0.25 h [17]: 67800 ng/mL | concentration at 1 h [18]: 15700 ng/mL | concentration at 0.5 h [19]: 61500 ng/mL | concentration at 0.25 h [20]: 35000 ng/mL | concentration at 0.5 h [21]: 27000 ng/mL | concentration at 1.5 h [22]: 18600 ng/mL | concentration at 1 h [23]: 11200 ng/mL | concentration at 1 h [24]: 12600 ng/mL | concentration at 1 h [25]: 22000 ng/mL | concentration at 0.5 h [26]: 14600 ng/mL | concentration at 0.25 h [27]: 22000 ng/mL

NNC(=O)c1ccncc1 [ISONIAZID]
concentration at 2 h [28]: 1900 ng/mL | fraction unbound [29]: 0.0537 | Drug uptake [30]: 0.02 µg/g | concentration at 1 h [31]: 310 ng/mL

NC(=O)c1cnccn1 [PYRAZINAMIDE]
logD [32]: -0.41 | fraction unbound [29]: 0.0868

CO[C@H]1/C=C/O[C@@]2(C)Oc3c(C)c(O)c4c(O)c(c(/C=N/N5CCN(C)CC5)c(O)c4c3C2=O)NC(=O)/C(C)=C\C=C\[C@H](C)[C@H](O)[C@@H](C)[C@@H](O)[C@@H](C)[C@H](OC(C)=O)[C@@H]1C [RIFAMPIN]
fraction unbound [29]: 0.727
